Measured values reported in ChEMBL document CHEMBL1155297, “Synthesis, antimicrobial and antioxidant activities of substituted pyrazoles, isoxazoles, pyrimidine and thioxopyrimidine derivatives” (2009).
Values after ≈ are worked out from the molar mass of the structure shown.

Tests used:
Format in all cases: functional
[1] = test system: Klebsiella pneumoniae; assay: Antibacterial activity against Klebsiella pneumoniae NCIM 2957 at 100 ug/disk after 24 hrs by agar disk diffusion method; conditions: NCIM 2957, 24 h, read-out: IZ
Method in brief: (§1)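 Agar disc diffusion on nutrient agar plates pre-inoculated with each bacterium. Sterile 6 mm filter-paper discs were moistened with compound in DMSO at the stated per-disc amount. Plates were incubated at 37 °C, and the growth-inhibition zone diameter was read after 24 h. Each determination was run in triplicate, and the mean of three independent readings is reported.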

[2] = test system: Fusarium solani; assay: Antifungal activity against Fusarium solani NCIM 1330 at 100 ug/disk after 48 hrs by agar disk diffusion method; conditions: NCIM 1330, 48 h, read-out: IZ
Method in brief: (§2)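 Fungal disc diffusion on nutrient agar plates pre-inoculated with each fungus. 6 mm sterile paper discs carried the compound in DMSO at the stated amount per disc. Plates were held at 37 °C, and inhibition-zone diameter was measured after 48 h. Values are the mean of three independent triplicate readings.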

[3] = test system: Bacillus subtilis; assay: Antibacterial activity against Bacillus subtilis NCIM 2063 at 200 ug/disk after 24 hrs by agar disk diffusion method; conditions: NCIM 2063, 24 h, read-out: IZ; method in brief: as §1
[4] = test system: Bacillus subtilis; assay: Antibacterial activity against Bacillus subtilis NCIM 2063 at 100 ug/disk after 24 hrs by agar disk diffusion method; conditions: NCIM 2063, 24 h, read-out: IZ; method in brief: as §1
[5] = test system: Staphylococcus aureus; assay: Antibacterial activity against Staphylococcus aureus NCIM 5021 at 200 ug/disk after 24 hrs by agar disk diffusion method; conditions: NCIM 5021, 24 h, read-out: IZ; method in brief: as §1
[6] = test system: Klebsiella pneumoniae; assay: Antibacterial activity against Klebsiella pneumoniae NCIM 2957 at 200 ug/disk after 24 hrs by agar disk diffusion method; conditions: NCIM 2957, 24 h, read-out: IZ; method in brief: as §1
[7] = test system: Aspergillus niger; assay: Antifungal activity against Aspergillus niger NCIM 596 at 100 ug/disk after 48 hrs by agar disk diffusion method; conditions: NCIM 596, 48 h, read-out: IZ; method in brief: as §2
[8] = test system: Klebsiella pneumoniae; assay: Antibacterial activity against Klebsiella pneumoniae NCIM 2957 after 24 hrs by microdilution susceptibility method; conditions: NCIM 2957, 24 h
Method in brief: (§3)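 MIC by microdilution susceptibility; compounds in DMSO, bacterial suspensions inoculated into wells. Incubation was at 36 °C for 24 h. MIC is the lowest compound concentration showing no turbidity. Chloramphenicol served as reference antibacterial.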

[9] = Antioxidant activity assessed as nitric oxide production at 100 uM after 120 mins by Griess reagent method
Method in brief: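 Nitric oxide assay with Griess read-out. At intervals, 0.5 ml of incubation solution was mixed with 0.5 ml Griess reagent (1% sulfanilamide, 0.1% N-naphthylethylenediamine dihydrochloride, 2% o-phosphoric acid in water). The control received an equal amount of solvent and was handled identically.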

[10] = test system: Curvularia lunata; assay: Antifungal activity against Curvularia lunata NCIM 716 at 200 ug/disk after 48 hrs by agar disk diffusion method; conditions: NCIM 716, 48 h, read-out: IZ; method in brief: as §2
[11] = test system: Fusarium solani; assay: Antifungal activity against Fusarium solani NCIM 1330 after 48 hrs by microdilution susceptibility method; conditions: NCIM 1330, 48 h
Method in brief: (§4)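 Broth microdilution MIC; fungal suspensions were inoculated into wells containing compound dissolved in DMSO. Incubation was at 36 °C for 48 h. MIC was recorded as the lowest concentration with no turbidity. Ketoconazole was the reference antifungal.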

[12] = test system: Proteus vulgaris; assay: Antibacterial activity against Proteus vulgaris NCIM 2027 at 200 ug/disk after 24 hrs by agar disk diffusion method; conditions: NCIM 2027, 24 h, read-out: IZ; method in brief: as §1
[13] = test system: Radical scavenging activity; assay: Antioxidant activity assessed as DPPH free radical scavenging activity at 100 uM after 20 mins
Method in brief: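 DPPH scavenging: compound solutions were added to DPPH in dioxane/ethanol and kept at ambient temperature for 20 min. Absorbance was read at 517 nm. The test–control difference was expressed as percent DPPH radical scavenging.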

[14] = test system: Curvularia lunata; assay: Antifungal activity against Curvularia lunata NCIM 716 after 48 hrs by microdilution susceptibility method; conditions: NCIM 716, 48 h; method in brief: as §4
[15] = test system: Fusarium solani; assay: Antifungal activity against Fusarium solani NCIM 1330 at 200 ug/disk after 48 hrs by agar disk diffusion method; conditions: NCIM 1330, 48 h, read-out: IZ; method in brief: as §2
[16] = test system: Aspergillus niger; assay: Antifungal activity against Aspergillus niger NCIM 596 at 200 ug/disk after 48 hrs by agar disk diffusion method; conditions: NCIM 596, 48 h, read-out: IZ; method in brief: as §2
[17] = test system: Aspergillus niger; assay: Antifungal activity against Aspergillus niger NCIM 596 after 48 hrs by microdilution susceptibility method; conditions: NCIM 596, 48 h; method in brief: as §4
[18] = test system: Proteus vulgaris; assay: Antibacterial activity against Proteus vulgaris NCIM 2027 at 100 ug/disk after 24 hrs by agar disk diffusion method; conditions: NCIM 2027, 24 h, read-out: IZ; method in brief: as §1
[19] = test system: Bacillus subtilis; assay: Antibacterial activity against Bacillus subtilis NCIM 2063 after 24 hrs by microdilution susceptibility method; conditions: NCIM 2063, 24 h; method in brief: as §3
[20] = test system: Staphylococcus aureus; assay: Antibacterial activity against Staphylococcus aureus NCIM 5021 at 100 ug/disk after 24 hrs by agar disk diffusion method; conditions: NCIM 5021, 24 h, read-out: IZ; method in brief: as §1
[21] = test system: Proteus vulgaris; assay: Antibacterial activity against Proteus vulgaris NCIM 2027 after 24 hrs by microdilution susceptibility method; conditions: NCIM 2027, 24 h; method in brief: as §3
[22] = test system: Staphylococcus aureus; assay: Antibacterial activity against Staphylococcus aureus NCIM 5021 after 24 hrs by microdilution susceptibility method; conditions: NCIM 5021, 24 h; method in brief: as §3
[23] = test system: Curvularia lunata; assay: Antifungal activity against Curvularia lunata NCIM 716 at 100 ug/disk after 48 hrs by agar disk diffusion method; conditions: NCIM 716, 48 h, read-out: IZ; method in brief: as §2

Row | Structure (SMILES) | zone of inhibition at 100 µg/disc [1] [mm] | zone of inhibition at 100 µg/disc [2] [mm] | zone of inhibition at 200 µg/disc [3] [mm] | zone of inhibition at 100 µg/disc [4] [mm] | zone of inhibition at 200 µg/disc [5] [mm] | zone of inhibition at 200 µg/disc [6] [mm] | zone of inhibition at 100 µg/disc [7] [mm] | MIC [8] [µg/mL] | inhibition [9] [%] | zone of inhibition at 200 µg/disc [10] [mm] | MIC [11] [µg/mL] | zone of inhibition at 200 µg/disc [12] [mm] | inhibition [13] [%] | MIC [14] [µg/mL] | zone of inhibition at 200 µg/disc [15] [mm] | zone of inhibition at 200 µg/disc [16] [mm] | MIC [17] [µg/mL] | zone of inhibition at 100 µg/disc [18] [mm] | zone of inhibition at 100 µg/disc [20] [mm] | zone of inhibition at 100 µg/disc [23] [mm] | also measured
1 | N=C1ON=C(N)C1C(CC(=O)c1ccc(Cl)cc1)C(=O)c1ccc(Cl)cc1 (stereo not given) | 25 | 33 | 30 | 28 | 32 | 27 | 26 | 100 (≈ 247 µM) | 90.3 | 34 | 100 (≈ 247 µM) | 26 | 89.6 | 100 (≈ 247 µM) | 35 | 28 | 100 (≈ 247 µM) | 25 | 29 | 32 | MIC [19]: 50 µg/mL (≈ 124 µM); MIC [21]: 200 µg/mL (≈ 495 µM); MIC [22]: 50 µg/mL (≈ 124 µM)
2 | CC(=O)N1CCN(c2ccc(OCC3COC(Cn4ccnc4)(c4ccc(Cl)cc4Cl)O3)cc2)CC1 (stereo not given) [KETOCONAZOLE] |  | 38 |  |  |  |  | 36 |  |  | 44 | 12.5 (≈ 23.5 µM) |  |  | 6.25 (≈ 11.8 µM) | 42 | 39 | 6.25 (≈ 11.8 µM) |  |  | 41 | 
3 | O=C(N[C@H](CO)[C@H](O)c1ccc([N+](=O)[O-])cc1)C(Cl)Cl [CHLORAMPHENICOL] | 37 |  | 44 | 38 | 41 | 42 |  | 12.5 (≈ 38.7 µM) |  |  |  | 45 |  |  |  |  |  | 42 | 35 |  | MIC [19]: 6.25 µg/mL (≈ 19.3 µM); MIC [21]: 12.5 µg/mL (≈ 38.7 µM); MIC [22]: 6.25 µg/mL (≈ 19.3 µM)
4 | NC1=NN=C(N)C1C(CC(=O)c1ccc(Cl)cc1)C(=O)c1ccc(Cl)cc1 (stereo not given) | 28 | 33 | 32 | 28 | 33 | 30 | 32 | 100 (≈ 248 µM) | 90.7 | 36 | 200 (≈ 496 µM) | 28 | 91.7 | 200 (≈ 496 µM) | 37 | 33 | 200 (≈ 496 µM) | 25 | 31 | 34 | MIC [19]: 100 µg/mL (≈ 248 µM); MIC [21]: 100 µg/mL (≈ 248 µM); MIC [22]: 100 µg/mL (≈ 248 µM)
5 | N=C1ON=C(N)C1C(CS(=O)(=O)c1ccc(Cl)cc1)S(=O)(=O)c1ccc(Cl)cc1 (stereo not given) | 26 | 33 | 34 | 31 | 33 | 29 | 29 | 100 (≈ 210 µM) | 95.4 | 33 | 100 (≈ 210 µM) | 30 | 94.5 | 50 (≈ 105 µM) | 35 | 32 | 50 (≈ 105 µM) | 28 | 32 | 31 | MIC [19]: 50 µg/mL (≈ 105 µM); MIC [21]: 100 µg/mL (≈ 210 µM); MIC [22]: 50 µg/mL (≈ 105 µM)
6 | NC1=NN=C(N)C1C(CS(=O)(=O)c1ccc(Cl)cc1)S(=O)(=O)c1ccc(Cl)cc1 (stereo not given) | 30 | 35 | 37 | 35 | 36 | 32 | 32 | 50 (≈ 105 µM) | 92.4 | 38 | 200 (≈ 421 µM) | 33 | 92.4 | 100 (≈ 210 µM) | 39 | 35 | 100 (≈ 210 µM) | 31 | 34 | 34 | MIC [19]: 25 µg/mL (≈ 52.6 µM); MIC [21]: 50 µg/mL (≈ 105 µM); MIC [22]: 25 µg/mL (≈ 52.6 µM)
7 | CN1C(=N)C(C(CS(=O)(=O)c2ccccc2)S(=O)(=O)c2ccccc2)C(=N)N(C)C1=O (stereo not given) | 9 | 13 | 16 | 14 | 15 | 12 | 14 |  | 26.9 | 20 |  | 12 | 27.7 |  | 16 | 16 |  | 10 | 13 | 16 | 
8 | NC1=NC(=O)N=C(N)C1C(CC(=O)c1ccccc1)C(=O)c1ccccc1 (stereo not given) | 11 | 13 | 15 | 16 | 14 | 12 | 14 |  | 26.8 | 20 |  | 14 | 24.7 |  | 16 | 17 |  | 12 | 11 | 16 | 
